Assay results collected from several papers.
Cell line: SW-620
Effect on: cell growth or viability

Compound | assay | conditions | endpoint | value
Cc1cc(C)n(C(=S)[S][Au][PH](CCCCCC[PH]([Au][S]C(=S)n2nc(C)cc2C)(c2ccccc2)c2ccccc2)(c2ccccc2)c2ccccc2)n1 |  |  | GI50 | 1.26 µM
CC[C@H](C)C(=O)O[C@H]1C[C@@H](C)C=C2C=C[C@H](C)[C@H](CC[C@@H]3C[C@@H](O)CC(=O)O3)[C@H]21 | SRB | 72 h | IC50 | 0.03 mg/L
COc1ccc(C(=O)/C=C/c2cccc(Cl)c2Cl)cc1S(N)(=O)=O | SRB | 48 h | GI50 | 1.6 µM
CC[C@H](C)C(=O)O[C@H]1CCC=C2C=C[C@H](C)[C@H](CC[C@@H]3C[C@@H](O)CC(=O)O3)[C@H]21 | SRB | 72 h | IC50 | 0.48 mg/L
COc1ccc(C(=O)/C=C/c2ccccc2Br)cc1S(N)(=O)=O | SRB | 10 µM | inhibition | 146%
O=C(/C=C/c1ccc2ncn(Cc3ccccc3)c(=O)c2c1)NO | SRB | 48 h | IC50 | 1.52 µM
COc1ccc(C(=O)/C=C/c2ccc3c(c2)OCCO3)cc1S(N)(=O)=O | SRB | 10 µM | inhibition | 68%
O=C(/C=C/c1ccc2c(=O)n(CCO)cnc2c1)NO | SRB | 48 h | IC50 | 3.68 µM
COc1ccc(C(=O)/C=C/c2c(F)cccc2Cl)cc1S(N)(=O)=O | SRB | 48 h | GI50 | 3.6 µM
O=C(/C=C/c1ccc2ncn(Cc3ccc(Cl)cc3)c(=O)c2c1)NO | SRB | 48 h | IC50 | 2.57 µM
COc1cc(Nc2nccc(-c3cnn4nc(OC)ccc34)n2)cc(C(F)(F)F)c1 | ATP luminescence |  | IC50 | 0.16 µM
O=C(/C=C/c1ccc2c(=O)n(Cc3ccc(F)cc3)cnc2c1)NO | SRB | 48 h | IC50 | 1.03 µM
CC(=O)Nc1cccc(-n2c(=O)n(C3CC3)c(=O)c3c(Nc4ccc(I)cc4F)n(C)c(=O)c(C)c32)c1 | resazurin | 50 nM, 72 h | viability | 25.7%
CCn1cnc2cc(/C=C/C(=O)NO)ccc2c1=O | SRB | 48 h | IC50 | 2.97 µM
COc1ccc(C(=O)/C=C/c2cccc(Br)c2)cc1S(N)(=O)=O | SRB | 10 µM | inhibition | 120%
